According to ChEMBL document CHEMBL4219238, “Design, synthesis, molecular modelling and in vitro cytotoxicity analysis of novel carbamate derivatives as inhibitors of Monoacylglycerol lipase” (Bioorg Med Chem, 2018):
pIC50: −log10 of the molar value. The source made the active and inactive calls. No cut-off for these calls is given here.

Assays:
Monoglyceride lipase = biological target: T1, Monoglyceride lipase (Homo sapiens, UniProt Q99685); assay: Inhibition of recombinant human MAGL using 7-HRA as substrate preincubated for 60 mins followed by substrate addition by fluorescence assay; settings: read-out: IC50
T1 sequence (Q99685 whole entry): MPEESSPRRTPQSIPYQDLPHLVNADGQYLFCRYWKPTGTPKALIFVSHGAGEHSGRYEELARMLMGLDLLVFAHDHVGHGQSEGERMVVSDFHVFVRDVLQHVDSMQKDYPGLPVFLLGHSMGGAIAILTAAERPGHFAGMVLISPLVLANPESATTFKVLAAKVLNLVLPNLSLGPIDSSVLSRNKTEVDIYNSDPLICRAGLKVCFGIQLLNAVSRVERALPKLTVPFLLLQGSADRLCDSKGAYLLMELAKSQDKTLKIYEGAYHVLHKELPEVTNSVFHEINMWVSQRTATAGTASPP

[1] = biological target: T2, Monoglyceride lipase (Mus musculus) (UniProt O35678); assay: Inhibition of MAGL in mouse B16-F10 intact cells at 10 uM using 7-HRA as substrate preincubated for 6 hrs followed by substrate addition by fluorescence assay; assay type: cell-based
T2 sequence (whole entry): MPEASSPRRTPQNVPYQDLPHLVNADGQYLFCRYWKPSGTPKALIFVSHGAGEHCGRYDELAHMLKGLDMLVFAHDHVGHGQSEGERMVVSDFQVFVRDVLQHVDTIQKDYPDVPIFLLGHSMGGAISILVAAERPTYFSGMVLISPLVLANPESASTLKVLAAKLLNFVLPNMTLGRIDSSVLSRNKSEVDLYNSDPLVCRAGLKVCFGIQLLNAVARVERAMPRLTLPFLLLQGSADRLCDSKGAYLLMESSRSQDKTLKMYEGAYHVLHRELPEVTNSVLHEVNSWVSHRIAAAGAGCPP
In short: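 Intact B16-F10 cells cultured 6 h with compound or DMSO, homogenised 30 min at 4 °C in lysis buffer and spun 1,500 × g 5 min. 1 μg lysate assayed with 10 μM 7-HRA (ex 571/em 588 nm); 5-min values reported; mean ± SEM, n = 3.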

B16-F10 [2] = assay: Induction of apoptosis in mouse B16F10 cells assessed as live cells at 10 uM after 48 hrs by Annexin V-FITC/propidium iodide staining based flow cytometry (reference value: 88.04%); assay type: functional
B16-F10 [3] = assay: Induction of apoptosis in mouse B16F10 cells assessed as late apoptotic cells at 10 uM after 48 hrs by Annexin V-FITC/propidium iodide staining based flow cytometry (reference value: 7.39%); assay type: functional
B16-F10 [4] = assay: Induction of apoptosis in mouse B16F10 cells assessed as necrotic cells at 10 uM after 48 hrs by Annexin V-FITC/propidium iodide staining based flow cytometry (reference value: 2.62%); assay type: functional
B16-F10 [5] = assay: Induction of apoptosis in mouse B16F10 cells assessed as live cells at 35 nM after 48 hrs by Annexin V-FITC/propidium iodide staining based flow cytometry (reference value: 79.55%); assay type: functional
B16-F10 [6] = assay: Induction of apoptosis in mouse B16F10 cells assessed as late apoptotic cells at 35 nM after 48 hrs by Annexin V-FITC/propidium iodide staining based flow cytometry (reference value: 13.54%); assay type: functional
B16-F10 [7] = assay: Induction of apoptosis in mouse B16F10 cells assessed as early apoptotic cells at 75 nM after 48 hrs by Annexin V-FITC/propidium iodide staining based flow cytometry (reference value: 1.43%); assay type: functional
B16-F10 [8] = assay: Induction of apoptosis in mouse B16F10 cells assessed as late apoptotic cells at 75 nM after 48 hrs by Annexin V-FITC/propidium iodide staining based flow cytometry (reference value: 13.54%); assay type: functional
B16-F10 [9] = assay: Induction of apoptosis in mouse B16F10 cells assessed as necrotic cells at 75 nM after 48 hrs by Annexin V-FITC/propidium iodide staining based flow cytometry (reference value: 5.48%); assay type: functional
MCF7 [10] = assay: Induction of apoptosis in human MCF7 cells assessed as live cells at 10 uM after 48 hrs by Annexin V-FITC/propidium iodide staining based flow cytometry (reference value: 82.58%); assay type: functional
In short: (§1)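 HEK293T (DMEM with 10% FBS) or MCF7 (DMEM/Ham's F-12 1:1, 10% FBS) cells treated 48 h with 10 μM compound or DMSO. Staining with Alexa Fluor 488 annexin V plus 5 μg/ml PI in HEPES/NaCl/CaCl2 binding buffer; 10,000 cells per sample read by flow cytometry; n = 3, mean ± S.E.M.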

MCF7 [11] = assay: Induction of apoptosis in human MCF7 cells assessed as early apoptotic cells at 10 uM after 48 hrs by Annexin V-FITC/propidium iodide staining based flow cytometry (reference value: 3.16%); assay type: functional; in short: as §1
MCF7 [12] = assay: Induction of apoptosis in human MCF7 cells assessed as late apoptotic cells at 10 uM after 48 hrs by Annexin V-FITC/propidium iodide staining based flow cytometry (reference value: 8.84%); assay type: functional; in short: as §1
MCF7 [13] = assay: Induction of apoptosis in human MCF7 cells assessed as necrotic cells at 10 uM after 48 hrs by Annexin V-FITC/propidium iodide staining based flow cytometry (reference value: 5.42%); assay type: functional; in short: as §1
MCF7 [14] = assay: Induction of apoptosis in human MCF7 cells at 10 uM after 48 hrs in presence of MAGL inhibitor JZL184 by Annexin V-FITC/propidium iodide staining based flow cytometry; assay type: functional, cell-based
[15] = biological target: T3, Fatty-acid amide hydrolase 1 (Homo sapiens) (UniProt O00519); assay: Inhibition of human FAAH at 10 uM using AAMCA as substrate preincubated for 1 hr followed by substrate addition measured after 30 mins by fluorescence assay relative to control
T3 sequence (whole entry): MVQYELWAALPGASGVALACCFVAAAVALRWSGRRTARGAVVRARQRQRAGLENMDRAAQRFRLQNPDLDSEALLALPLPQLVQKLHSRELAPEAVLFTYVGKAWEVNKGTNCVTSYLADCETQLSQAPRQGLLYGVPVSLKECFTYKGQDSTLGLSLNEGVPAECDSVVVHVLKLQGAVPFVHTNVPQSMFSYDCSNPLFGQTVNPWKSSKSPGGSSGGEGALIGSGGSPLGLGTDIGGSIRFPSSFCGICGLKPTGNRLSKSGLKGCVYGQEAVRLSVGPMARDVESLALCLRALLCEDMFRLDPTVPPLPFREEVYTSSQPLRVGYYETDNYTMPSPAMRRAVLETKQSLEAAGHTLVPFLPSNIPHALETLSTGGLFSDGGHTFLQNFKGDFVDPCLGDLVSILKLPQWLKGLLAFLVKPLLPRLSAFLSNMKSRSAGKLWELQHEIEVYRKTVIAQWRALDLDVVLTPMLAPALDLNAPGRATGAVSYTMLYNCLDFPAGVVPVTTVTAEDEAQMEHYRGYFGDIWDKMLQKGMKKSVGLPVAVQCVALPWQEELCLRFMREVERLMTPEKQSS
In short: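 Recombinant human FAAH (C-terminal His-tagged, Sf21), 1 U/well, in 50 mM Tris-HCl, 1 mM EDTA, pH 9, preincubated 1 h at room temperature with 10 μM compound (final). AAMCA added to 20 μM final; fluorescence (ex 360/em 460 nm) read every 3 min for 30 min. Rate by linear regression, no-enzyme background subtracted, normalised to no-inhibitor control.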

SMILES: O=C(Nc1cccc(-c2ccc(C(F)(F)F)cc2)c1)OCc1ccco1
- pIC50 (Monoglyceride lipase): 5.17
- inhibition [1]: Active
- Activity (B16-F10 [2]): 17.8%
- Activity (B16-F10 [3]): 64.08%
- Activity (B16-F10 [4]): 14.25%
- Activity (B16-F10 [5]): 66.12%
- Activity (B16-F10 [6]): 29.37%
- Activity (B16-F10 [7]): 2.44%
- Activity (B16-F10 [8]): 30.39%
- Activity (B16-F10 [9]): 4.33%
- Activity (MCF7 [10]): 60.27%
- Activity (MCF7 [11]): 8.77%
- Activity (MCF7 [12]): 25.63%
- Activity (MCF7 [13]): 5.33%
- Activity (MCF7 [14]): Active
- inhibition [15]: 10%
